Compound activity deposited in PubChem by several laboratories.
Compounds with a hit are over-represented: about 11% of the library has one in this group of screens.
RORA act: activates the human nuclear receptor RORA. P35398. CHO-K1 Gal4-RORA LBD luciferase reporter, luminescence; percent increase over mock-subtracted basal signal. activation, % at 10 µM. actives 1.5% (n = 65,000). AID 560;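 active = activation above the mean of all tested compounds plus 3 SD, cut at about 49% in these data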;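 also: 0% = DMSO-treated RORA cells and 100% = added signal equal to DMSO minus mock-transfected cells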
D1 mod: allosteric modulators of human D1 dopamine receptor; P21728; HEK293 D1, CRE-luciferase, dopamine EC30 potentiation; actives deviate in either direction; B-score at 10 µM; actives 5.9% (n = 58,000); AID 641;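 active = luminescence count or its row- and column-corrected plate score outside the 99.7% band of the plate's sample wells, on either side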
Target sequence (P21728 whole entry, looked up): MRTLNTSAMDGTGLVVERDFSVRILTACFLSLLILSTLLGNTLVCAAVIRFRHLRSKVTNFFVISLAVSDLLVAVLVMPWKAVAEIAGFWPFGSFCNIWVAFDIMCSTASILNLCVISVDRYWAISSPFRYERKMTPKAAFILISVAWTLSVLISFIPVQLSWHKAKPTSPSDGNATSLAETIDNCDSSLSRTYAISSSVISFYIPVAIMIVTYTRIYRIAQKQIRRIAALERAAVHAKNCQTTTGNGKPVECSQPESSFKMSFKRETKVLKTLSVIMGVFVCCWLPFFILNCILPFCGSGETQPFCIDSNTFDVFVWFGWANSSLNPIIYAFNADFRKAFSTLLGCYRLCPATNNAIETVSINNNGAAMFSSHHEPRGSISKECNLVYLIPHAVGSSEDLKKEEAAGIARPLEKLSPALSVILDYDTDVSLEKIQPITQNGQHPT
M1 antagonist: blocks the rat M1 muscarinic receptor response to acetylcholine; CHO-M1 cells, Fluo-4 calcium, ACh EC80 antagonist mode; stronger effect = lower value; B-score at 10 µM; actives 3.4% (n = 64,000); AID 628;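 active = calcium fluorescence response, raw or row-and-column corrected B-score, differing from the plate sample mean either way at a set confidence level, mostly lower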
M1 ag: agonists of M1 muscarinic receptor. CHO-M1 cells, Fluo-4 calcium fluorescence, agonist mode; stronger effect = higher value. B-score at 10 µM. actives 3% (n = 64,000). AID 626;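 active = fluorescence rise, raw or as B-score row- and column-corrected plate score, outside the 99.7% band of its plate's samples, either direction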
SF-1 act: SF-1 (human) activation | actives 1.9% (n = 65,000) | activation, % at 10 µM | CHO-K1 Gal4-SF-1 LBD luciferase reporter; % increase over DMSO SF-1-specific signal;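 active = activation above the mean activation of all tested compounds plus 3 SD, cut at about 50% in these data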
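Assay system – CHO-K1 cells with Gal4–hSF-1 LBD chimera plus Gal4-driven luciferase · Quantity – 4,000 cells per well · Times – compound added 1 h post-seeding, 20 h exposure at 37 °C, 5% CO2 · Measured by – luciferase light emission · Benchmarks – DMSO and mock-transfected background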
mHtt clearance: mutant huntingtin protein clearance. HeLa Exon1htt(103Q)mCFP, aggregate imaging; zero = plate's median compound well. actives 0.42% (n = 47,000). inhibition, % at 1.5 µM;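 active = inhibition of aggregate fluorescence above about 70%, also judged a hit by eye on the cell image, limit read from the data, passing the limit was not always enough; inconclusive = no rule stated for this call; inactive = not judged a hit on image review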;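 also: cells exposed to compound for three days before fixation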
M1 ag confirm: rat M1 muscarinic agonism, confirmation; actives 19% (n = 1,700); fluorescence change (max-min) at 10 µM; CHO-M1 cells, Fluo-4 calcium fluorescence, agonist mode; actives lie on both sides; shares compounds with M1 ag;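 active = fluorescence change differs from the solvent-only DMSO control mean at a set confidence level in both duplicate runs; inconclusive = differs from solvent-only control mean in just one of two runs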;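 also: an EC20 dose of acetylcholine follows compound addition during the same imaging run; raw fluorescence intensity difference in instrument units with no normalization to controls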
M4 agonist ctr: activates rat M4 receptor in counter-screen for M1 agonists. fluorescence change (max-min) at 10 µM. shares compounds with M1 ag. CHO M4/Gqi5 cells, Fluo-4 calcium fluorescence, agonist mode; actives lie on both sides. actives 9% (n = 1,700);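 active = fluorescence change differing from the plate's solvent-only control wells at 99.7% confidence in both duplicates, whether higher or lower; inconclusive = differs from solvent controls in only one of two duplicates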
M1 antag conf: confirmation of rat M1 muscarinic receptor antagonists; shares compounds with M1 antagonist; CHO-M1 cells, Fluo-4 calcium, ACh EC80 antagonism; stronger effect = lower value; calcium response (max-min fluorescence) at 10 µM; actives 43% (n = 1,700); AID 677;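 active = calcium response below the same-plate mean of wells given acetylcholine alone at its 80%-effect dose, minus 3 SD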;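 also: raw fluorescence intensity difference in arbitrary instrument units and not normalized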
mGluR4 antag: acts on human mGluR4 in M1 antagonist selectivity test; shares compounds with M1 antagonist; CHO-mGluR4 calcium flux, Fluo-4 fluorescence, glutamate EC80; stronger effect = lower value; fluorescence response (max-min) at 10 µM; actives 0.9% (n = 1,700);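 active = fluorescence response below the plate's average for near-maximal glutamate wells, less 3 SD of those wells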;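 also: raw unnormalized fluorescence span taken in the window right after glutamate addition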
D1 PAM confirm: D1 receptor (human) allosteric modulation, confirmed. shares compounds with D1 mod. HEK293 D1 CRE-luciferase, dopamine EC30 potentiation; stronger effect = higher value. luminescence at 10 µM. actives 88% (n = 2,200). AID 642;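 active = luminescence in either of two replicates above the same-plate mean plus 3 SD of the low-dose dopamine control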
D1 no dopamine: D1 (human) signaling in absence of dopamine; actives 0.8% (n = 1,900); luminescence at 10 µM; shares compounds with D1 mod; HEK293 D1 CRE-luciferase, luminescence, no dopamine; stronger effect = higher value; in the data active = luminescence above about 3900
Isoprot counter: counter-screen for D1 modulators: isoproterenol response in HEK293 cells | AID 647 | actives 63% (n = 2,200) | HEK293 D1 CRE-luciferase, isoproterenol EC30 counter-screen | calls only at 10 µM | shares compounds with D1 mod;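 active = luminescence in either replicate above plate mean of wells with a partly effective reference agonist dose plus 3 SD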;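 also: isoproterenol raises cAMP through native beta-adrenoceptor Gs so signal bypasses D1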
* hit, by the source's call; i = inactive; u = inconclusive; x = not tested or not shown; + = active, no number.

SMILES	RORA act	D1 mod	M1 antagonist	M1 ag	SF-1 act	mHtt clearance	M1 ag confirm	M4 agonist ctr	D1 PAM confirm	D1 no dopamine	Isoprot counter	others
COc1nc(N(c2ccccc2)c2ccccc2)nc(-n2ccnc2)n1	-18	4.3*	-1	3.4*	-15	-15	-11	-28	12628*	1456	+
COc1ccc(C(=O)N2CCN(c3nc4cc(C)ccc4cc3C#N)CC2)c(OC)c1	4	0.18	0.12	0.11	-8	43	x	x	x	x	x
CCCSc1nc(N2CCCC2)c2c(c1C#N)CC(C)(C)OC2	-20	x	-0.53	-1.2	-16	x	x	x	x	x	x
CCOc1ccc(CCNC(=O)c2oc3c(c2C)-c2[nH]ncc2CC3)cc1OCC	15	11*	-0.016	3.2*	16	x	-23*	-74*	24696*	1620	+
CCCCSc1nc2c(cnn2-c2ccc(F)cc2)c(=O)[nH]1	31	7*	-2.9*	0.039	-13	48	x	x	7560*	1648	i	M1 antag conf=643;mGluR4 antag=155
COc1ccc(NC(=O)NCCN2CCN(c3cccc(Cl)c3)CC2)cc1	-2	-0.68	0.37	-0.72	-4	x	x	x	x	x	x
COc1ccc(OC)c(N(CC(=O)Nc2ccc3c(c2)OCCO3)S(C)(=O)=O)c1	9	0.62	-0.28	-1.7	1	x	x	x	x	x	x
COc1cc(C2C(C#N)=C(N)Oc3cc(N(C)C)ccc32)cc2c1OCO2 (stereo unspecified)	-17	7.3*	-0.25	45*	-59	x	206*	203*	15056*	1964	+
CS(=O)(=O)N1CC(C(=O)NC2CC2)Oc2ccc(Cl)cc21 (stereo unspecified)	x	x	x	x	x	-56	x	x	x	x	x
CC(C)(C)C(=O)Cn1c(=N)n(Cc2ccccc2Cl)c2ccccc21	x	x	x	x	x	9	x	x	x	x	x
CC(C)=CCCC(C)CN1CCC(O)CC1 (stereo unspecified)	-7	-0.0011	0.12	-0.32	-19	-1	x	x	x	x	x
Cc1ccc(S(=O)(=O)c2cc3c(=O)n4ccccc4nc3n(C)c2=N)cc1	-23	5.3*	-0.015	5.1*	1	x	-11	u	13268*	1724	+
Nc1c(C(=O)OCC2CCCO2)c2nc3ccccc3nc2n1-c1ccc2c(c1)OCCO2 (stereo unspecified)	-6	5.1*	-0.2	5.9*	4	-32	-12	u	5800	x	i
Cc1cc(N)n(-c2nc(-c3cccnc3)nc3ccccc23)n1	4	4.3*	-0.56	5.6*	27	x	u	-76	12176*	1524	i
CCn1cc(C2=NOC(C(=O)Nc3cc(C)nn3-c3ccccc3)C2)c(C)n1 (stereo unspecified)	-6	-0.44	-0.035	0.0063	-3	x	x	x	x	x	x
Cc1ccc(S(=O)(=O)c2cc3c(=O)n4ccccc4nc3n(Cc3ccco3)c2=N)cc1C	4	6*	-0.48	5.9*	42	20	20	11	13264*	1500	+
CCN(CC(=O)Nc1ccc2c(c1)OCCO2)c1nc(-c2cccnc2)nc2ccccc12	-21	3.6*	-0.64	7.3*	9	-3	-28*	u	7472*	1256	+
COc1cc2c(cc1OC)C1=C(C#N)CN(C3CCCCC3)CN1CC2	-12	4.2*	-0.4	5.1*	21	x	-7.1	-17	14420*	1880	+
CCOC(=O)C(C)Sc1ncc(-c2ccc(Cl)cc2)cn1 (stereo unspecified)	x	x	x	x	x	-20	x	x	x	x	x
CC(NC(=O)OCc1ccccc1)C(=O)N1CC(O)CC1C(=O)O (stereo unspecified)	-10	0.67	0.069	0.011	15	-80	x	x	x	x	x
COC(=O)CSC(C(=O)Nc1ccc(C)c(C)c1)c1ccccc1 (stereo unspecified)	x	x	x	x	x	-30	x	x	x	x	x
COc1ccc(OC)c(S(=O)(=O)N2CCC(C(=O)Nc3cccc(C)c3)CC2)c1	x	x	x	x	x	2	x	x	x	x	x
CC(C)(C)N=Cc1cc(-c2ccccc2)sc1O	x	x	x	x	x	-380	x	x	x	x	x
CC(C)CCNC(=O)C(C)N(Cc1ccc(F)cc1)C(=O)c1ccc(CN2CCCCC2)o1 (stereo unspecified)	0	0.0027	-3.2*	-0.14	6	32	x	x	x	x	x	M1 antag conf=595;mGluR4 antag=219
O=C(CCN1CCc2ccccc2C1)Nc1ccccc1F	2	-0.47	0.11	0.42	16	-4	x	x	x	x	x
SMILES	RORA act	D1 mod	M1 antagonist	M1 ag	SF-1 act	mHtt clearance	M1 ag confirm	M4 agonist ctr	D1 PAM confirm	D1 no dopamine	Isoprot counter	others
CN1CCN(c2nc(NCCOC34CC5CC(CC(C5)C3)C4)nc(OCC(F)(F)F)n2)CC1	1	-0.3	-6.2*	-1.1	-18	x	x	x	x	x	x	M1 antag conf=484*;mGluR4 antag=190
Nc1nc2n(n1)C(c1ccco1)CC(c1ccc(F)cc1)N2 (stereo unspecified)	-6	7*	0.11	2.3*	-2	x	u	u	9024*	1664	i
CCn1cnc2sc(C(=O)N(Cc3ccc(N(C)C)cc3)Cc3ccco3)c(C)c2c1=O	-4	4.9*	0.085	12*	-13	x	-22	u	12360*	x	+
COc1cc(-c2nnc3n2N=C(c2ccccc2)CS3)cc(OC)c1OC	31	1.9*	-0.35	4.6*	25	x	u	-48	7188*	1768	+
O=C(Nc1ncnc2sc3c(c12)CCCCC3)c1ccco1	-19	5.3*	-10*	37*	0	22	-11	-53	9540*	1788	i
Cc1ccc(S(=O)(=O)NC(CC(=O)NCc2ccco2)c2ccco2)cc1 (stereo unspecified)	6	-0.55	-4.7*	-1	18	18	x	x	x	x	x	M1 antag conf=684;mGluR4 antag=197
Cc1ccc(Cl)cc1N1CCN(S(=O)(=O)c2ccc3c(c2)oc(=O)n3C)CC1	4	x	-0.29	-1.4	-2	20	x	x	x	x	x
O=C(O)c1ccc(NC(CSCc2cccc(F)c2)C(=O)O)c([N+](=O)[O-])c1 (stereo unspecified)	x	x	x	x	x	-47	x	x	x	x	x
